ChEMBL document CHEMBL4004869, “3-Phenylalkyl-2H-chromenes and -chromans as novel rhinovirus infection inhibitors” (Bioorg Med Chem, 2017)

tested on: not listed separately; test: Cytotoxicity against human HeLa cells assessed as changes in morphology after 3 days by microscopic method; type: cell-based; settings: read-out: MNCC; call rule not given here
Summary of the method: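 HeLa cytotoxicity by XTT colorimetric assay plus microscopy after 3 days at 37 °C. MNCC is the highest concentration leaving morphology and viability of all cells unaffected. CC50 is the dose reducing viability by 50% of untreated controls. Two independent assays in triplicate.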

SMILES | MNTC at 72 h
c1ccc(CCCCC2COc3ccccc3C2)cc1 (configuration not stated) | 50 µM
c1ccc(CCC2COc3ccccc3C2)cc1 (configuration not stated) | 3.12 µM
Clc1ccc2c(c1)CC(CCCc1ccccc1)CO2 (configuration not stated) | 100 µM
Clc1ccc(CCCC2COc3ccc(Cl)cc3C2)cc1 (configuration not stated) | 100 µM
C1=C(CCCc2ccccc2)COc2ccccc21 | 100 µM
O=C(/C=C/C1=Cc2ccccc2OC1)c1ccccc1 | 25 µM
C1=C(CCc2ccccc2)COc2ccccc21 | 25 µM
C1=C(CCCCCc2ccccc2)COc2ccccc21 | 50 µM
C/C(=C\c1ccccc1)C1=Cc2ccccc2OC1 | 12.5 µM
C1=C(CCCCc2ccccc2)COc2ccccc21 | 50 µM
c1ccc(CCCCCC2COc3ccccc3C2)cc1 (configuration not stated) | 100 µM
c1ccc(CCCC2COc3ccccc3C2)cc1 (configuration not stated) | 100 µM

tested on: not listed separately; test: Selectivity index, ratio of CC50 for human HeLa cells to IC50 for HRV 14 infected in human HeLa cells; settings: not given
Summary of the method: (§1)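 Selectivity index is CC50 (XTT, HeLa) divided by IC50 from HeLa plaque reduction against the stated serotype.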

SMILES | Ratio CC50/IC50
Clc1ccc2c(c1)CC(CCCc1ccccc1)CO2 (configuration not stated) | 8
Clc1ccc(CCCC2COc3ccc(Cl)cc3C2)cc1 (configuration not stated) | 6.67
C1=C(CCCc2ccccc2)COc2ccccc21 | 4.94
C1=C(CCCCc2ccccc2)COc2ccccc21 | 7.87
c1ccc(CCCCCC2COc3ccccc3C2)cc1 (configuration not stated) | 6.05

tested on: rhinovirus B14; test: Antiviral activity against HRV 14 infected in human HeLa cells at MNCC after 72 hrs by plaque reduction assay relative to control; type: functional; design: scale not given: the % may be the effect or the level left; settings: not given
Summary of the method: (§2)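 Plaque reduction in HeLa monolayers infected with virus giving about 100 plaques per well. Compound tested dose-dependently starting from the maximum non-cytotoxic concentration, with ethanol stocks diluted in medium just before use. IC50 is the dose cutting plaque number by 50%, read from log concentration versus percent plaque reduction. Where 50% is not reached, percent inhibition at MNCC is given. Two independent assays in triplicate, mean ± SD.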

SMILES | Activity
c1ccc(CCCCC2COc3ccccc3C2)cc1 (configuration not stated) | 25%
c1ccc(CCC2COc3ccccc3C2)cc1 (configuration not stated) | 16%
C1=C(CCc2ccccc2)COc2ccccc21 | 26%
C1=C(CCCCCc2ccccc2)COc2ccccc21 | 37%
c1ccc(CCCC2COc3ccccc3C2)cc1 (configuration not stated) | 37%

tested on: not listed separately; test: Cytotoxicity against human HeLa cells assessed as reduction in cell viability by XTT assay; type: cell-based; settings: not given
Summary of the method: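 HeLa cytotoxicity by XTT colorimetric assay plus microscopy after 3 days at 37 °C. MNCC is the highest concentration leaving morphology and viability of all cells unaffected. Two independent assays in triplicate.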

SMILES | CC50
c1ccc(CCCCC2COc3ccccc3C2)cc1 (configuration not stated) | 100 µM
c1ccc(CCC2COc3ccccc3C2)cc1 (configuration not stated) | 6.25 µM
Clc1ccc2c(c1)CC(CCCc1ccccc1)CO2 (configuration not stated) | 200 µM
Clc1ccc(CCCC2COc3ccc(Cl)cc3C2)cc1 (configuration not stated) | 200 µM
C1=C(CCCc2ccccc2)COc2ccccc21 | 200 µM
O=C(/C=C/C1=Cc2ccccc2OC1)c1ccccc1 | 50 µM
C1=C(CCc2ccccc2)COc2ccccc21 | 50 µM
C1=C(CCCCCc2ccccc2)COc2ccccc21 | 100 µM
C/C(=C\c1ccccc1)C1=Cc2ccccc2OC1 | 25 µM
C1=C(CCCCc2ccccc2)COc2ccccc21 | 100 µM
c1ccc(CCCCCC2COc3ccccc3C2)cc1 (configuration not stated) | 200 µM
c1ccc(CCCC2COc3ccccc3C2)cc1 (configuration not stated) | 200 µM

tested on: rhinovirus B14; test: Antiviral activity against HRV 14 infected in human HeLa cells after 72 hrs by plaque reduction assay; type: functional, cell-based; settings: not given; summary of the method: as §2

SMILES | Activity
c1ccc(CCCCC2COc3ccccc3C2)cc1 (configuration not stated) | Dose-dependent effect
c1ccc(CCC2COc3ccccc3C2)cc1 (configuration not stated) | Dose-dependent effect
Clc1ccc2c(c1)CC(CCCc1ccccc1)CO2 (configuration not stated) | Dose-dependent effect
Clc1ccc(CCCC2COc3ccc(Cl)cc3C2)cc1 (configuration not stated) | Dose-dependent effect
C1=C(CCCc2ccccc2)COc2ccccc21 | Dose-dependent effect
C1=C(CCc2ccccc2)COc2ccccc21 | Dose-dependent effect
C1=C(CCCCCc2ccccc2)COc2ccccc21 | Dose-dependent effect
C1=C(CCCCc2ccccc2)COc2ccccc21 | Dose-dependent effect
c1ccc(CCCCCC2COc3ccccc3C2)cc1 (configuration not stated) | Dose-dependent effect
c1ccc(CCCC2COc3ccccc3C2)cc1 (configuration not stated) | Dose-dependent effect

same assay, conditions: Rhinovirus B, HeLa, 72 h; read-out: IC50

SMILES | IC50
c1ccc(CCCCC2COc3ccccc3C2)cc1 (configuration not stated) | > 50 µM
Clc1ccc(CCCC2COc3ccc(Cl)cc3C2)cc1 (configuration not stated) | 30 µM
C1=C(CCc2ccccc2)COc2ccccc21 | > 25 µM
C1=C(CCCCCc2ccccc2)COc2ccccc21 | > 50 µM
C1=C(CCCCc2ccccc2)COc2ccccc21 | 12.7 µM
c1ccc(CCCC2COc3ccccc3C2)cc1 (configuration not stated) | > 100 µM

Second part, the compound after the results:

IC50 | SMILES
> 3.12 µM | c1ccc(CCC2COc3ccccc3C2)cc1 (configuration not stated)
25 µM | Clc1ccc2c(c1)CC(CCCc1ccccc1)CO2 (configuration not stated)
40.5 µM | C1=C(CCCc2ccccc2)COc2ccccc21
33 µM | c1ccc(CCCCCC2COc3ccccc3C2)cc1 (configuration not stated)

same assay, conditions: hela

IC50 | SMILES
Not Active | C/C(=C\c1ccccc1)C1=Cc2ccccc2OC1

tested on: not listed separately; test: Selectivity index, ratio of CC50 for human HeLa cells to IC50 for HRV 1B infected in human HeLa cells; settings: not given; summary of the method: as §1

SMILES | Ratio CC50/IC50
c1ccc(CCCCC2COc3ccccc3C2)cc1 (configuration not stated) | 140.84
c1ccc(CCC2COc3ccccc3C2)cc1 (configuration not stated) | 12.75
Clc1ccc2c(c1)CC(CCCc1ccccc1)CO2 (configuration not stated) | 111.73
Clc1ccc(CCCC2COc3ccc(Cl)cc3C2)cc1 (configuration not stated) | 357.14
C1=C(CCCc2ccccc2)COc2ccccc21 | 84.39
C1=C(CCc2ccccc2)COc2ccccc21 | 104.17
C1=C(CCCCCc2ccccc2)COc2ccccc21 | 178.57
C1=C(CCCCc2ccccc2)COc2ccccc21 | 185.18
c1ccc(CCCCCC2COc3ccccc3C2)cc1 (configuration not stated) | 42.19
c1ccc(CCCC2COc3ccccc3C2)cc1 (configuration not stated) | 20.85

tested on: rhinovirus A1B; test: Antiviral activity against HRV 1B infected in human HeLa cells after 72 hrs by plaque reduction assay; type: functional, cell-based; settings: not given
Summary of the method: as §2, with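 “use.” for “use. IC50 is the dose cutting plaque number by 50%, read from log concentration versus percent plaque reduction.”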

SMILES | Activity
c1ccc(CCCCC2COc3ccccc3C2)cc1 (configuration not stated) | Dose-dependent effect
c1ccc(CCC2COc3ccccc3C2)cc1 (configuration not stated) | Dose-dependent effect
Clc1ccc2c(c1)CC(CCCc1ccccc1)CO2 (configuration not stated) | Dose-dependent effect
Clc1ccc(CCCC2COc3ccc(Cl)cc3C2)cc1 (configuration not stated) | Dose-dependent effect
C1=C(CCCc2ccccc2)COc2ccccc21 | Dose-dependent effect
C1=C(CCc2ccccc2)COc2ccccc21 | Dose-dependent effect
C1=C(CCCCCc2ccccc2)COc2ccccc21 | Dose-dependent effect
C1=C(CCCCc2ccccc2)COc2ccccc21 | Dose-dependent effect
c1ccc(CCCCCC2COc3ccccc3C2)cc1 (configuration not stated) | Dose-dependent effect
c1ccc(CCCC2COc3ccccc3C2)cc1 (configuration not stated) | Dose-dependent effect

same assay, conditions: Rhinovirus A, HeLa, 72 h; read-out: IC50

SMILES | IC50
c1ccc(CCCCC2COc3ccccc3C2)cc1 (configuration not stated) | 0.71 µM
Clc1ccc(CCCC2COc3ccc(Cl)cc3C2)cc1 (configuration not stated) | 0.56 µM
C1=C(CCc2ccccc2)COc2ccccc21 | 0.48 µM
C1=C(CCCCCc2ccccc2)COc2ccccc21 | 0.56 µM
C1=C(CCCCc2ccccc2)COc2ccccc21 | 0.54 µM
c1ccc(CCCC2COc3ccccc3C2)cc1 (configuration not stated) | 9.59 µM

Continued, values first:

IC50 | SMILES
0.49 µM | c1ccc(CCC2COc3ccccc3C2)cc1 (configuration not stated)
1.79 µM | Clc1ccc2c(c1)CC(CCCc1ccccc1)CO2 (configuration not stated)
2.37 µM | C1=C(CCCc2ccccc2)COc2ccccc21
4.74 µM | c1ccc(CCCCCC2COc3ccccc3C2)cc1 (configuration not stated)

same assay, conditions: hela

IC50 | SMILES
Not Active | O=C(/C=C/C1=Cc2ccccc2OC1)c1ccccc1
Not Active | C/C(=C\c1ccccc1)C1=Cc2ccccc2OC1
